Compound activity from PubChem BioAssay.
UPR XBP1 act: activators of adaptive arm of unfolded protein response (XBP1); CHO-XBP1 luciferase reporter, IRE1-XBP1 UPR activation, luminescence; percent of tunicamycin response, DMSO as zero; activation, % at 20 µM; hit rate 0.33% among 330,000; AID 463104;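 active = versus positive control, 20 µM dose yields 30% or more activation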
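Material: CHO cell line with stable XBP1 luciferase reporter; buffer or medium: F12 medium containing 10% fetal bovine serum; compound: single point, 20 µM final compound, 1% DMSO; incubation: 6 h treatment, 37 °C; measured by: glow luminescence from Steady-Glo reagent; evaluation: activation, % of tunicamycin; control set: tunicamycin high, DMSO low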
UBC13 inh: inhibitors of human UBC13 polyubiquitin chain formation | P61088 | TR-FRET | inhibition, % at 20 µM | hit rate 0.47% among 330,000 | AID 485273; in the data active = inhibition above about 45%, passing the limit was not always enough
UPR CHOP act: activators of apoptotic arm of unfolded protein response (CHOP). hit rate 0.34% among 330,000. CHO-CHOP luciferase reporter, UPR activation, luminescence; percent of tunicamycin response over DMSO baseline. activation, % at 10 µM;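 active = at 10 µM dose, activation of 40% or more, normalized to positive control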
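assay system = CHO CHOP reporter cells | amount = 500 CHO-CHOP cells per well | buffer or medium = F12 with 10% FBS | incubation = 16-18 h cell attachment, then 6 h compound exposure, 37 °C | detection = luminescence read with Steady-Glo | read-out = percent activation relative to tunicamycin control | controls = tunicamycin high control, DMSO low control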
Apaf1 inhib: blocks human Apaf-1 apoptosome activity. O14727. reconstituted apoptosome caspase-3 activity, DEVD-Rh110 fluorescence. inhibition, % at 20 µM. hit rate 0.71% among 330,000. AID 489030; active = inhibition of at least 40% at 20 µM
Target sequence (O14727 whole entry, looked up): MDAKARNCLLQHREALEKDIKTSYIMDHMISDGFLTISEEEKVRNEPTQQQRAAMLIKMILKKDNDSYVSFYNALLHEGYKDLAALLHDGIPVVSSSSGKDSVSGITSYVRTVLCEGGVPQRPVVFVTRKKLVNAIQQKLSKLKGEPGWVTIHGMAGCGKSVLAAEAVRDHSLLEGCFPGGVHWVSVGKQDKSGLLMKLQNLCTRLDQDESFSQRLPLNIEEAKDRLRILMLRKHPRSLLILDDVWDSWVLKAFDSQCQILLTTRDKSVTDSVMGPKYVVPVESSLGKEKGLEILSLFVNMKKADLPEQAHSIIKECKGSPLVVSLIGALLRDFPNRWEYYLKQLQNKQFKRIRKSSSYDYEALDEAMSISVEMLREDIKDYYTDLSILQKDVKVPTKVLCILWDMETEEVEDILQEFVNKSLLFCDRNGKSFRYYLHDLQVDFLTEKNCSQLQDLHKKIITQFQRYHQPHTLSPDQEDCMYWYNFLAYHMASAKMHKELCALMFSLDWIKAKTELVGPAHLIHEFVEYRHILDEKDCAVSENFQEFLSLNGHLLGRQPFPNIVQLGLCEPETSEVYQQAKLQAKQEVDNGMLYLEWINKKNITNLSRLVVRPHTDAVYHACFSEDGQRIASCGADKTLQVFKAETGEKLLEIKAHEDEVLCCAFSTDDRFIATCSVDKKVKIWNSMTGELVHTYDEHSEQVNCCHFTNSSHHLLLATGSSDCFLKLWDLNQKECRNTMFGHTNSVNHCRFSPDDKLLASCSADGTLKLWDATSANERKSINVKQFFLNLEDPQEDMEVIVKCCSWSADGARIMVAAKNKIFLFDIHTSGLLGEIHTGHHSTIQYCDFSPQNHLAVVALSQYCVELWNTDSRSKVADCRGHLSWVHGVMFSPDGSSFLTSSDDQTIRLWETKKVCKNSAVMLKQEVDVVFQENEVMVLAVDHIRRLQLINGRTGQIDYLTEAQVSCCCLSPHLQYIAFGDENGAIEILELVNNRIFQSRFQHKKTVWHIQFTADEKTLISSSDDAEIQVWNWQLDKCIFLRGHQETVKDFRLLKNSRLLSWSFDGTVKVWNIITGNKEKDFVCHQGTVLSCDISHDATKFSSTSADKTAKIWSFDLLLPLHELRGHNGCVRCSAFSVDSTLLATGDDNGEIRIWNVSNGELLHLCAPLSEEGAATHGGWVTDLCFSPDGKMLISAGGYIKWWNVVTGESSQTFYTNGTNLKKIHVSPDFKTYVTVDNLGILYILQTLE
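Material: reconstituted apoptosome with Apaf-1, cytochrome c, caspase-9, procaspase-3, dATP. Technique: Rh110 fluorescence intensity. Buffer or medium: pH 7.5 Hepes buffer with CHAPS, BSA, DTT. Times: 30 min plus 50 min, RT.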
Mdm2-MdmX inh: human Mdm2/MdmX binding inhibition; SaOS-2 split-luciferase Mdm2/MdmX complementation, luminescence; inhibition, % at 8 µM; hit rate 3% among 330,000;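 active = inhibition of at least 50% at 8 µM in the primary screen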
Mdm2-MdmX conf: confirmation of human Mdm2/MdmX interaction inhibitors; shares compounds with Mdm2-MdmX inh; Mdm2-MdmX binding, luminescent assay; inhibition, % at 8 µM; hit rate 55% among 10,000; AID 489028; in the data active = inhibition above about 40%
Full FLuc ctr: counter-screen for Mdm2/MdmX inhibitors: full-length luciferase | shares compounds with Mdm2-MdmX inh | SaOS-2 full-length luciferase counterscreen, luminescence | inhibition, % at 8 µM | hit rate 77% among 6,200 | AID 504607;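 active = mean inhibition at 8 µM reaching about 37%, which flags the compound as non-specific, limit read from the data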;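 also: p53-null SaOS-2 cells with luciferase driven by a doxycycline-inducible promoter; compound on cells about two nights before reading with doxycycline added after day one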
Numbers stand for hits. This is a sample that favours compounds with a hit; in the whole collection about 4.1% have one here.

What do the screens show for `CC(C)Nc1cc(C(C)(C)C)nc2c(-c3ccccc3)cnn12`?
UPR XBP1 act: inactive; UBC13 inh: inactive; UPR CHOP act: inactive; Apaf1 inhib: inactive; Mdm2-MdmX inh: inactive

How did O=C(NCc1ccc(F)cc1)C(=O)NCC1OCCCN1S(=O)(=O)c1cccs1 (configuration not stated) do in these assays?
UPR XBP1 act: inactive; UBC13 inh: inactive; UPR CHOP act: inactive; Apaf1 inhib: inactive; Mdm2-MdmX inh: inactive

How did CCOc1ncccc1C(=O)OC(C)C(=O)Nc1ccc(Cl)cn1 (configuration not stated) do in these assays?
UPR XBP1 act: inactive; UBC13 inh: inactive; UPR CHOP act: inactive; Apaf1 inhib: inactive; Mdm2-MdmX inh: inactive

What do the screens show for `CN(C(=O)Nc1cnc2ccccc2c1)c1ccccc1`?
UPR XBP1 act: inactive; UBC13 inh: inactive; UPR CHOP act: inactive; Apaf1 inhib: inactive; Mdm2-MdmX inh: inactive

What do the screens show for `CCN(C[C@H]1N[C@@](CC)(C(=O)OC)[C@H]2C(=O)N(Cc3ccccc3)C(=O)[C@@H]12)S(=O)(=O)c1ccc(C(C)(C)C)cc1`?
UPR XBP1 act: inactive; UBC13 inh: inactive; UPR CHOP act: inactive; Apaf1 inhib: inactive; Mdm2-MdmX inh: 69; Mdm2-MdmX conf: 62; Full FLuc ctr: 52

What do the screens show for `CCSc1ncc(/C=N/Nc2ccccc2)n1C`?
UPR XBP1 act: inactive; UBC13 inh: inactive; UPR CHOP act: inactive; Apaf1 inhib: inactive; Mdm2-MdmX inh: inactive

What do the screens show for `COc1ccc(Cl)cc1NC(=O)CN(C)C(=O)c1n[nH]c2ccccc12`?
UPR XBP1 act: inactive; UBC13 inh: inactive; UPR CHOP act: inactive; Apaf1 inhib: inactive; Mdm2-MdmX inh: inactive

What do the screens show for `C=C(C(=O)c1ccccc1)C(CC(=O)c1ccccc1)c1ccccc1` (configuration not stated)?
UPR XBP1 act: inactive; UBC13 inh: inactive; UPR CHOP act: inactive; Apaf1 inhib: inactive; Mdm2-MdmX inh: 100.8; Mdm2-MdmX conf: 98.8; Full FLuc ctr: 55.1

How did COc1ccc(-c2csc(-n3ncc(-c4ccccn4)c3N)n2)cc1 do in these assays?
UPR XBP1 act: inactive; UBC13 inh: inactive; UPR CHOP act: inactive; Apaf1 inhib: inactive; Mdm2-MdmX inh: 57.5; Mdm2-MdmX conf: inactive

Results for Cc1cc(/C=c2/sc3nc4ccccc4n3c2=O)c(C)n1-c1ccccn1 ?
UPR XBP1 act: inactive; UBC13 inh: inactive; UPR CHOP act: inactive; Apaf1 inhib: inactive; Mdm2-MdmX inh: 69; Mdm2-MdmX conf: 94; Full FLuc ctr: inactive

Results for COc1ccc(-c2nnn(Cc3ccccc3)n2)cc1OC ?
UPR XBP1 act: inactive; UBC13 inh: inactive; UPR CHOP act: inactive; Apaf1 inhib: inactive; Mdm2-MdmX inh: inactive

How did CCCCC(=O)NC(c1ccc(Cl)cc1)c1ccc2cccnc2c1O (configuration not stated) do in these assays?
UPR XBP1 act: inactive; UBC13 inh: inactive; UPR CHOP act: inactive; Apaf1 inhib: inactive; Mdm2-MdmX inh: 77; Mdm2-MdmX conf: 86; Full FLuc ctr: inactive

What do the screens show for `CC1(C)CCC[C@@]2(C)CC=C(C(=O)O)[C@@H]3C[C@]312`?
UPR XBP1 act: inactive; UBC13 inh: inactive; UPR CHOP act: inactive; Apaf1 inhib: inactive; Mdm2-MdmX inh: inactive

Results for Cc1ccc(COC(=O)c2cc([N+](=O)[O-])ccc2N2CCOCC2)cc1 ?
UPR XBP1 act: inactive; UBC13 inh: inactive; UPR CHOP act: inactive; Apaf1 inhib: inactive; Mdm2-MdmX inh: 71; Mdm2-MdmX conf: 75; Full FLuc ctr: 87

Results for COc1ccc2[nH]c3c(c2c1)CCN1C(=O)C(CC(=O)NCc2cccc(C(F)(F)F)c2)C[C@H](C(=O)N2CCCCC2)[C@@]31C (some centres not stated) ?
UPR XBP1 act: inactive; UPR CHOP act: inactive; Apaf1 inhib: inactive; Mdm2-MdmX inh: inactive

How did Cc1ccc(Cn2ccc(NC(=O)c3nn(C)cc3[N+](=O)[O-])n2)cc1 do in these assays?
UPR XBP1 act: inactive; UBC13 inh: inactive; UPR CHOP act: inactive; Apaf1 inhib: inactive; Mdm2-MdmX inh: 59; Mdm2-MdmX conf: 63; Full FLuc ctr: 68

Results for O=C(COC(=O)COc1ccc(Br)cc1)NCc1ccccc1 ?
UPR XBP1 act: inactive; UBC13 inh: inactive; UPR CHOP act: inactive; Apaf1 inhib: inactive; Mdm2-MdmX inh: inactive
